Experimental data taken from ChEMBL document CHEMBL1152770, “Inhibitors of hepatitis C virus polymerase: synthesis and biological characterization of unsymmetrical dialkyl-hydroxynaphthalenoyl-benzothiadiazines” (J Med Chem, 2009).
Values belong to the compound of their own block, whether it stands above or below them.

Assays:
Hepatitis C virus [1] = assay: Antiviral activity against HCV isolate Con1 in human Huh7 cells assessed as reduction in viral RNA after 4 days by RT-PCR; conditions: isolate Con1, Huh-7, 96 h
Hepatitis C virus [2] = assay: Antiviral activity against HCV genotype 1 infected in human assessed as reduction in viral titer after 48 hrs; assay type: functional, Hepacivirus hominis
Hepatitis C virus [3] = assay: Antiviral activity against HCV 1a containing chimeric genotype 1a-H77/1b-con1 subgenom in human Huh7 cells assessed as reduction in viral RNA after 4 days by RT-PCR; conditions: subtype 1a, Huh-7, 96 h
[4] = Solubility in polyethylene glycol 400 at 25 deg C; assay type: physicochemical
How it was run: (§1)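 Equilibrium solubility in PEG 400, in 50 mM citrate buffer pH 4 or in 50 mM phosphate buffer pH 7.4. Buffers brought to ionic strength 0.155 M with NaCl. Vials rotated at 25 °C for 4 days, final pH measured, then supernatant assayed by reverse-phase HPLC at 262 nm against a linear standard curve.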

[5] = n-Octanol-phosphate buffer distribution coefficient, log D at pH 7.4; assay type: physicochemical
How it was run: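 Compound was dissolved in n-octanol and mixed with 50 mM phosphate buffer, isotonic with NaCl, pH 7.4. The mixture was tumbled at 25 °C, 25 rpm, for 2-3 days, then centrifuged to split the phases. Each phase was assayed by reverse-phase HPLC (UV 262 nm) against a linear standard curve. D is the octanol/buffer concentration ratio.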

[6] = Aqueous solubility in 50 mM phosphate buffer at pH 7.4; assay type: physicochemical
How it was run: as §1

[7] = Inhibition of HCV isolate BK NS5B polymerase after 3 hrs by scintillation counting
[8] = Inhibition of HCV isolate H77 NS5B polymerase after 3 hrs by scintillation counting
[9] = Ratio of drug level in liver to plasma in rat at 5 mg/kg, po after 12 hrs; assay type: ADME, organism-based; design: dose 5 mg/kg, route oral
How it was run: (§2)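 Rats dosed orally at 5 mg/kg, four groups, sacrificed at 6 and 12 h. Plasma and liver homogenate extracted by acetonitrile protein precipitation with internal standard and quantified by LC-MS (negative-ion MRM). Liver/plasma ratio taken from the two concentrations.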

[10] = Plasma concentration in rat at 5 mg/kg, po after 6 hrs; assay type: ADME, organism-based; design: dose 5 mg/kg, route oral
How it was run: (§3)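 Vehicle DMSO:PEG400 (10:90, v/v). Dosing at 5 mg/kg in rat and monkey; dog 5 mg/kg or 2.5 mg/kg. Protein precipitation with acetonitrile, then LC-MS/MS in negative-ion MRM (m/z 516.2→437.0) against spiked standards with internal standard.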

[11] = Plasma concentration in rat at 5 mg/kg, po after 12 hrs; assay type: ADME, organism-based; design: dose 5 mg/kg, route oral
How it was run: as §3

[12] = Ratio of drug level in liver to plasma in rat at 5 mg/kg, po after 6 hrs; assay type: ADME, organism-based; design: dose 5 mg/kg, route oral
How it was run: as §2

[13] = Drug level in rat liver at 5 mg/kg, po after 12 hrs; assay type: ADME, organism-based; design: dose 5 mg/kg, route oral; conditions: read-out: Drug uptake
How it was run: as §2

[14] = Drug level in rat liver at 5 mg/kg, po after 6 hrs; assay type: ADME, organism-based; design: dose 5 mg/kg, route oral; conditions: read-out: Drug uptake
How it was run: as §2

[15] = Metabolic stability in dog liver microsomes assessed as intrinsic clearance; assay type: ADME, Canis lupus familiaris, Microsome
[16] = AUC in dog at 5 mg/kg, iv; assay type: ADME, organism-based, Canis lupus familiaris; design: dose 5 mg/kg, route intravenous; conditions: plasma
How it was run: as §3

[17] = AUC in monkey at 5 mg/kg, iv; assay type: ADME, organism-based, Macaca mulatta; design: dose 5 mg/kg, route intravenous; conditions: rhesus monkey, plasma
How it was run: as §3

[18] = Volume of distribution at steady state in monkey at 5 mg/kg, iv; assay type: ADME, organism-based, Macaca mulatta; design: dose 5 mg/kg, route intravenous; conditions: rhesus monkey, in vivo, read-out: Vdss
How it was run: (§4)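 Single intravenous dose. Heparinized plasma sampled at 0.1, 0.25, 0.5, 1, 2, 4, 6, 9, 12 and 24 h, plus 3 and 15 h in dog. Drug was isolated by acetonitrile protein precipitation and quantified by LC-MS in negative-ion MRM mode (m/z 516.2→437.0) against an internal standard. Concentrations came from unweighted linear regression of spiked standards.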

Hepatocyte [19] = assay: Metabolic stability in rat hepatocytes assessed as intrinsic clearance; assay type: ADME, cell-based, Liver
[20] = Cytotoxicity against human HuH7 cells by MTT assay; assay type: cell-based, Huh-7; conditions: read-out: TD50 (the source's name)
How it was run: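 Cytotoxicity in Huh-7 replicon cultures measured by MTT colorimetric assay after the four-day incubation.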

[21] = Terminal phase volume of distribution in rat at 5 mg/kg, iv; assay type: ADME, organism-based; design: dose 5 mg/kg, route intravenous; conditions: in vivo, read-out: Vbeta
How it was run: as §4

[22] = AUC in rat at 5 mg/kg, iv; assay type: ADME, organism-based; design: dose 5 mg/kg, route intravenous; conditions: plasma
How it was run: as §3

[23] = Elimination half life in monkey at 5 mg/kg, iv; assay type: ADME, organism-based, Macaca mulatta; design: dose 5 mg/kg, route intravenous; conditions: rhesus monkey, in vivo, read-out: beta t1/2 (converted)
How it was run: as §3

[24] = Metabolic stability in human liver microsomes assessed as intrinsic clearance; assay type: ADME, Microsome
[25] = Terminal phase volume of distribution in dog at 5 mg/kg, iv; assay type: ADME, organism-based, Canis lupus familiaris; design: dose 5 mg/kg, route intravenous; conditions: in vivo, read-out: Vbeta
How it was run: as §3

Hepatitis C virus [26] = assay: Ratio of EC50 for HCV isolate Con1 in presence of 40% human serum to EC50 for HCV isolate Con1; assay type: functional, Hepacivirus hominis
How it was run: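 Genotype 1b-con1 subgenomic replicon in Huh-7 cells. Four-day incubation with inhibitor in medium with 5% FBS, with or without 40% human serum. EC50 from the fall in HCV RNA copy number by real-time PCR. Ratio is EC50 with serum over EC50 without.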

[27] = Metabolic stability in monkey hepatocytes assessed as intrinsic clearance; assay type: ADME, cell-based, Macaca mulatta, Liver, Hepatocyte; conditions: rhesus monkey
[28] = Elimination half life in rat at 5 mg/kg, iv; assay type: ADME, organism-based; design: dose 5 mg/kg, route intravenous; conditions: in vivo, read-out: beta t1/2 (converted)
How it was run: as §3

[29] = Volume of distribution at steady state in dog at 5 mg/kg, iv; assay type: ADME, organism-based, Canis lupus familiaris; design: dose 5 mg/kg, route intravenous; conditions: in vivo, read-out: Vdss
How it was run: as §4

[30] = Plasma clearance in monkey at 5 mg/kg, iv; assay type: ADME, organism-based, Macaca mulatta; design: dose 5 mg/kg, route intravenous; conditions: rhesus monkey
How it was run: as §3

[31] = Plasma clearance in dog at 5 mg/kg, iv; assay type: ADME, organism-based, Canis lupus familiaris; design: dose 5 mg/kg, route intravenous
How it was run: as §3

[32] = Volume of distribution at steady state in rat at 5 mg/kg, iv; assay type: ADME, organism-based; design: dose 5 mg/kg, route intravenous; conditions: in vivo, read-out: Vdss
How it was run: as §4

[33] = Terminal phase volume of distribution in monkey at 5 mg/kg, iv; assay type: ADME, organism-based, Macaca mulatta; design: dose 5 mg/kg, route intravenous; conditions: rhesus monkey, in vivo, read-out: Vbeta
How it was run: as §4

Hepatocyte [34] = assay: Metabolic stability in human hepatocytes assessed as intrinsic clearance; assay type: ADME, cell-based, Liver
[35] = Plasma clearance in rat at 5 mg/kg, iv; assay type: ADME, organism-based; design: dose 5 mg/kg, route intravenous
How it was run: as §3

[36] = Metabolic stability in rat liver microsomes assessed as intrinsic clearance; assay type: ADME, Microsome
[37] = Metabolic stability in monkey liver microsomes assessed as intrinsic clearance; assay type: ADME, Macaca mulatta, Microsome; conditions: rhesus monkey
[38] = Elimination half life in dog at 5 mg/kg, iv; assay type: ADME, organism-based, Canis lupus familiaris; design: dose 5 mg/kg, route intravenous; conditions: in vivo, read-out: beta t1/2 (converted)
How it was run: as §3

[39] = Metabolic stability in dog hepatocytes assessed as intrinsic clearance; assay type: ADME, cell-based, Canis lupus familiaris, Liver, Hepatocyte

SMILES: COc1ccc2c(O[C@@H]3C[C@H]4C(=O)N[C@]5(C(=O)O)C[C@H]5/C=C\CCCCC[C@H](NC(=O)OC5CCCC5)C(=O)N4C3)cc(-c3csc(NC(C)C)n3)nc2c1
EC50 (Hepatitis C virus [1]): 3 nM | Activity (Hepatitis C virus [2]): 2 | EC50 (Hepatitis C virus [3]): 3 nM

solubility [4]: > 191.8 mg/mL | logD [5]: 1.45 | solubility [6]: < 0.07 µg/mL
SMILES: CS(=O)(=O)Nc1ccc2c(c1)S(=O)(=O)N=C(c1c([O-])c3ccccc3n(NC3CCC3)c1=O)N2.[Na+]

IC50 [7]: 518 nM | IC50 [8]: 444 nM
SMILES: CC(C)(C)CC[C@]1(C)C(=O)C(C2=NS(=O)(=O)c3cc(NS(C)(=O)=O)ccc3N2)=C(O)c2ccccc21

SMILES: CC(C)CC[C@@]1(C)C(=O)C(C2=NS(=O)(=O)c3cc(NS(C)(=O)=O)ccc3N2)=C(O)c2ccccc21
Kp at 12 h [9]: 20 | concentration at 6 h [10]: 445 nM | concentration at 12 h [11]: 135 nM | Kp at 6 h [12]: 17 | concentration at 12 h [13]: 1430 ng/g | concentration at 6 h [14]: 3800 ng/g

SMILES: CC(C)CC[C@@]1(C)C(=O)C(C2=NS(=O)(=O)c3cc(NS(C)(=O)=O)ccc3N2)=C([O-])c2ccccc21.[Na+]
IC50 [7]: 0.9 nM | microsomal CLint [15]: 3.5 µL/min/mg | EC50 (Hepatitis C virus [1]): 3 nM | IC50 [8]: 1.3 nM | AUC [16]: 11800 ng·h/mL | AUC [17]: 10200 ng·h/mL | Vd [18]: 0.19 L/kg | CL (Hepatocyte [19]): 9 µL/min/mg | CC50 [20]: 35300 nM | Vd [21]: 1.97 L/kg | AUC [22]: 5200 ng·h/mL | half-life [23]: 0.7 h | microsomal CLint [24]: 29.6 µL/min/mg | concentration at 12 h [13]: 1430 ng/g | Vd [25]: 1.74 L/kg | concentration at 6 h [14]: 3800 ng/g | Ratio EC50 (Hepatitis C virus [26]): 14 | CL [27]: 29.2 µL/min/mg | half-life [28]: 1.2 h | Vd [29]: 1.1 L/kg | clearance [30]: 8.5 mL/min/kg | clearance [31]: 7.33 mL/min/kg | Vd [32]: 1.72 L/kg | Vd [33]: 0.5 L/kg | CL (Hepatocyte [34]): 6.8 µL/min/mg | clearance [35]: 16 mL/min/kg | microsomal CLint [36]: 36.3 µL/min/mg | microsomal CLint [37]: 62 µL/min/mg | half-life [38]: 2.7 h | EC50 (Hepatitis C virus [3]): 11 nM | CL [39]: 2.2 µL/min/mg
